Assay results reported in ChEMBL document CHEMBL2021907, “Amyrisins A-C, O-prenylated flavonoids from Amyris madrensis” (J Nat Prod, 2012).
Calls of active or inactive are those of the source. No cut-off for these calls is given here.

How the values were obtained:
[1] = system: PC-3; test: Cytotoxicity against human PC3 cells after 48 hrs by SRB assay; format: functional, cell-based; details: PC-3, 48 h
Method in brief: (§1)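 SRB assay over 48 h, with a concentration range up to 50 μM, in cells pre-plated at set densities. PC-3 cells were grown in RPMI 1640 with 10% FBS and 50 µg/mL gentamicin. DU 145 cells were grown in Richter's IMEM with 10% FBS and 25 µg/mL gentamicin. The IC50 is the 50% growth-inhibition concentration, averaged over two independent triplicate experiments.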

[2] = system: DU-145; test: Cytotoxicity against human DU145 cells after 48 hrs by SRB assay; format: functional, cell-based; details: DU-145, 48 h; method in brief: as §1
[3] = organism: Homo sapiens; test: Disruption of microtubules in human MDA-MB-435 after 1 hr by immunoblotting technique
[4] = system: PC-3; test: Effect on cell cycle distribution in human PC3 cells at 50 uM after 18 hrs by flow cytometry; format: functional, cell-based
[5] = system: PC-3; test: Cytotoxicity against human PC3 cells at 50 uM after 48 hrs by SRB assay; format: functional, cell-based; method in brief: as §1

Row | Activity [3] | SMILES | IC50 [1] [µM] | IC50 [2] [µM] | Activity [4] | Activity [5]
1 | inactive | COc1cc(-c2cc(=O)c3c(O)c(OC)c(O)cc3o2)ccc1OCC=C(C)C [AMYRISIN C] | 23 | 23 | inactive | –
2 | inactive | C=C(C)C(O)COc1ccc(-c2cc(=O)c3c(O)c(OC)c(O)cc3o2)cc1 (stereo unspecified) [AMYRISIN B] | 17.5 | 17.5 | – | –
3 | inactive | COc1c(O)cc2oc(-c3ccc(OCC=C(C)C)cc3)cc(=O)c2c1O | – | – | – | inactive

Row | SMILES | Activity [3] | IC50 [1] [µM] | IC50 [2] [µM] | Activity [4] | Activity [5]
4 | O=C1OC[C@@H]2Cc3cc4c(cc3[C@@H](c3ccc5c(c3)OCO5)[C@@H]12)OCO4 [POLYGAMAIN] | Active | 0.0706 | – | – | –
